Where “and” joins values, the source holds several entries; their conditions need not be identical. Identical values can stand only once.
How the values were obtained:
[1] = test system: HuTuP108 primary glioblastoma cells; assay: cell proliferation analysis; type: cell-based, human; details: 72 h; for effect of combination on the effect of TMZ: compound 10 µM + TMZ 500 µM
[2] = cytotoxicity in resting peripheral blood lymphocytes; type: cell-based; details: human
HD-MB03 cells = assay: apoptosis assay; type: cell-based, human; details: 72 h; for apoptotic cells in combination with cis-Pt: 10 µM + cis-Pt 1.8 µM, HD-MB03, vs single treatments; for induction of apoptosis (apoptotic cells): 10 µM alone, HD-MB03
In short: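 HD-MB03 medulloblastoma cells grown in RPMI 1640 with 10% FBS, 1% glutamine and 1% penicillin–streptomycin, kept at 2% O2/5% CO2. Seeded at 10 000 cells/well, treated after 24 h, exposed 72 h. Stained 15 min in the dark at room temperature with Annexin V–FITC (FL1, 525 nm/40) and PI (FL3, 620 nm/20). Whole population analysed by flow cytometry. Mean ± SE, three independent experiments.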

[3] = test system: HuTuP108 GBM primary cells; assay: apoptosis assay; type: cell-based, human; details: 72 h; for apoptotic cells in combination with TMZ: 10 µM + TMZ 500 µM, HuTuP108, vs single treatments; for induction of apoptosis: 10 µM alone, HuTuP108
In short: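 Patient-derived primary glioblastoma cells on fibronectin-coated plates in DMEM/F12 with 10% BIT9500, 20 ng/mL bFGF and 20 ng/mL EGF, held at 2% O2/5% CO2. Seeded at 10 000 cells/well, dosed 24 h later for 72 h. Annexin V–FITC/PI staining for 15 min in the dark at room temperature, then flow cytometry (FL1 525 nm/40, FL3 620 nm/20) on the whole population. Mean ± SE of three independent experiments.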

hCA I = hCA I (Homo sapiens, UniProt P00915); assay: stopped-flow CO2 hydrase assay, hCA I; type: biochemical; details: stopped flow technique, mean from three assays
hCA I, sequence (P00915 whole entry): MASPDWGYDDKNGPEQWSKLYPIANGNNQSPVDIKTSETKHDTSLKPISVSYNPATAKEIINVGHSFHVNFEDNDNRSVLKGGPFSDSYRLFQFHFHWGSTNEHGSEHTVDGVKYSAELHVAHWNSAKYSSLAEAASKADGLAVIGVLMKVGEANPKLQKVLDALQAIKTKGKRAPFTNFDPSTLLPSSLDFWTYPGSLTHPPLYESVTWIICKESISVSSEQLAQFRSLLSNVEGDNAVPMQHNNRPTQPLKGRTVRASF

hCA II = hCA II (Homo sapiens, UniProt P00918); assay: stopped-flow CO2 hydrase assay, hCA II; type: biochemical; details: stopped flow technique, mean from three assays
hCA IV = hCA IV (Homo sapiens, UniProt P22748); assay: stopped-flow CO2 hydrase assay, hCA IV; type: biochemical; details: stopped flow technique, mean from three assays
hCA IV, sequence (P22748 19-284 limits assumed): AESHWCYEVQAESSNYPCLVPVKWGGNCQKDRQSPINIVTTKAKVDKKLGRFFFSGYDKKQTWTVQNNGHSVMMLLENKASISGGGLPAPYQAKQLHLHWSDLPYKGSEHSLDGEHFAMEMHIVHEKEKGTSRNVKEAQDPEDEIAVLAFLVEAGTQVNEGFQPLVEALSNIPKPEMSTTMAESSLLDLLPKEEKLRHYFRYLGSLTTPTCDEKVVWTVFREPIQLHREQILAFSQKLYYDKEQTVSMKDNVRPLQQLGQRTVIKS

hCA IX = hCA IX (Homo sapiens, UniProt Q16790); assay: biochemical; type: biochemical; details: for Ki: KI hCA IX, stopped flow technique, mean from three assays; for Selectivity index I/IX: ratio KI hCA I / KI hCA IX; for Selectivity index II/IX: ratio KI hCA II / KI hCA IX; for Selectivity index IV/IX: ratio KI hCA IV / KI hCA IX
hCA XII = hCA XII (Homo sapiens, UniProt O43570); assay: stopped-flow CO2 hydrase assay, hCA XII; type: biochemical; details: for Ki: KI hCA XII, stopped flow technique, mean from three assays; for Selectivity index I/XII: ratio KI hCA I / KI hCA XII; for Selectivity index II/XII: ratio KI hCA II / KI hCA XII; for Selectivity index IV/XII: ratio KI hCA IV / KI hCA XII
hCA XII, sequence (O43570 25-354): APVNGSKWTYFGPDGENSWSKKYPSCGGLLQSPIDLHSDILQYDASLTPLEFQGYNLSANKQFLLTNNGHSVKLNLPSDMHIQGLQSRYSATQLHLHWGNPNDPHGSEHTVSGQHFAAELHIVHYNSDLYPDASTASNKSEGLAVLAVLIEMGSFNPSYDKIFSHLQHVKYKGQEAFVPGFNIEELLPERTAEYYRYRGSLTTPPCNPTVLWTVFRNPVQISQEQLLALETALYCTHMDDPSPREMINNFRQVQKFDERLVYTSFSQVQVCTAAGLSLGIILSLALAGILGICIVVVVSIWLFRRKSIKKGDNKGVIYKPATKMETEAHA

[4] = test system: HD-MB03 and DAOY medulloblastoma cell lines; assay: cell proliferation analysis; type: cell-based, human; details: 72 h; for effect of combination on efficacy of CDDP in reducing cell viability: compound 10 µM + cis-Pt 1.8 µM, both MB cell lines
[5] = test system: HuTuP192 primary glioblastoma cells; assay: cell proliferation analysis; type: cell-based, human; details: 72 h; for effect of combination on the effect of TMZ: compound 10 µM + TMZ 500 µM, HuTuP192

Cn1nnc2c(C(N)=O)ncn2c1=O [TMZ, temozolomide, reference compound]
response of cells to TMZ ([1]; TMZ 500 µM): resistant

NS(=O)(=O)c1ccc(NC(=O)Nc2ccc(F)cc2)cc1 [SLC-0111, reference compound]
GI50 at 72 h [2]: > 10 µM
apoptotic cells in combination with cis-Pt (HD-MB03 cells): did not cause any increase in cytotoxicity
induction of apoptosis (apoptotic cells) (HD-MB03 cells): did not significantly induce apoptosis
apoptotic cells in combination with TMZ [3]: did not cause any increase in cytotoxicity
induction of apoptosis [3]: did not significantly induce apoptosis

COc1cccc(-c2ccnc3nc(Nc4ccc(S(N)(=O)=O)cc4)nn23)c1 [Compound 1x, 4-((7-(3-Methoxyphenyl)-[1,2,4]triazolo[1,5-a]pyrimidin-2-yl)amino)benzenesulfonamide]
Ki (hCA I): 1.06 µM
Ki (hCA II): 0.0338 µM
Ki (hCA IV): 0.559 µM
Ki (hCA IX): 0.0051 µM
Selectivity index I/IX (hCA IX): 207
Selectivity index II/IX (hCA IX): 6.6
Selectivity index IV/IX (hCA IX): 110
Ki (hCA XII): 0.0125 µM
Selectivity index I/XII (hCA XII): 84.5
Selectivity index II/XII (hCA XII): 2.7
Selectivity index IV/XII (hCA XII): 44.8
GI50 at 72 h [2]: > 10 µM
effect of combination on efficacy of CDDP in reducing cell viability [4]: significantly improved the efficacy of CDDP
decrease in viability ([5]; 10 µM, HuTuP192, hypoxic conditions): most potent

COc1ccccc1-c1ccnc2nc(Nc3ccc(S(N)(=O)=O)cc3)nn12 [Compound 1y, 4-((7-(2-Methoxyphenyl)-[1,2,4]triazolo[1,5-a]pyrimidin-2-yl)amino)benzenesulfonamide]
Ki (hCA I): 2.2 µM
Ki (hCA II): 0.0729 µM
Ki (hCA IV): 6.32 µM
Ki (hCA IX): 0.011 µM
Selectivity index I/IX (hCA IX): 200
Selectivity index II/IX (hCA IX): 6.6
Selectivity index IV/IX (hCA IX): 575
Ki (hCA XII): 0.0316 µM
Selectivity index I/XII (hCA XII): 69.5
Selectivity index II/XII (hCA XII): 2.3
Selectivity index IV/XII (hCA XII): 200
GI50 at 72 h [2]: > 10 µM
effect of combination on the effect of TMZ [5]: did not significantly improve the effect of TMZ
effect of combination on the effect of TMZ [1]: did not significantly improve the effect of TMZ

COc1cc(OC)cc(-c2ccnc3nc(Nc4ccc(S(N)(=O)=O)cc4)nn23)c1 [Compound 1aa, 4-((7-(3,5-Dimethoxyphenyl)-[1,2,4]triazolo[1,5-a]pyrimidin-2-yl)amino)benzenesulfonamide]
Ki (hCA I): 4.53 µM
Ki (hCA II): 0.11 µM
Ki (hCA IV): 1.01 µM
Ki (hCA IX): 0.0468 µM
Selectivity index I/IX (hCA IX): 96.7
Selectivity index II/IX (hCA IX): 2.4
Selectivity index IV/IX (hCA IX): 21.5
Ki (hCA XII): 0.0271 µM
Selectivity index I/XII (hCA XII): 167
Selectivity index II/XII (hCA XII): 4.1
Selectivity index IV/XII (hCA XII): 37.2

NS(=O)(=O)c1ccc(Nc2nc3nccc(-c4ccncc4)n3n2)cc1 [Compound 1c, 4-((7-(Pyridin-4-yl)-[1,2,4]triazolo[1,5-a]pyrimidin-2-yl)amino)benzenesulfonamide]
Ki (hCA I): 0.725 µM
Ki (hCA II): 0.0437 µM
Ki (hCA IV): 0.726 µM
Ki (hCA IX): 0.0416 µM
Selectivity index I/IX (hCA IX): 17.4
Selectivity index II/IX (hCA IX): 1.0
Selectivity index IV/IX (hCA IX): 17.5
Ki (hCA XII): 0.0153 µM
Selectivity index I/XII (hCA XII): 47.4
Selectivity index II/XII (hCA XII): 2.9
Selectivity index IV/XII (hCA XII): 47.5

NS(=O)(=O)c1ccc(Nc2nc3nccc(-c4c(F)ccc(F)c4F)n3n2)cc1 [Compound 1j, 4-((7-(2,3,6-Trifluorophenyl)-[1,2,4]triazolo[1,5-a]pyrimidin-2-yl)amino)benzenesulfonamide]
Ki (hCA I): 0.496 µM
Ki (hCA II): 0.0139 µM
Ki (hCA IV): 0.662 µM
Ki (hCA IX): 0.0086 µM
Selectivity index I/IX (hCA IX): 57.7
Selectivity index II/IX (hCA IX): 1.6
Selectivity index IV/IX (hCA IX): 77.0
Ki (hCA XII): 0.0054 µM
Selectivity index I/XII (hCA XII): 91.9
Selectivity index II/XII (hCA XII): 2.6
Selectivity index IV/XII (hCA XII): 123
GI50 at 72 h [2]: > 10 µM
effect of combination on efficacy of CDDP in reducing cell viability [4]: significantly improved the efficacy of CDDP
effect of combination on the effect of TMZ [5]: did not significantly improve the effect of TMZ
effect of combination on the effect of TMZ [1]: did not significantly improve the effect of TMZ
apoptotic cells in combination with cis-Pt (HD-MB03 cells): significant increase in the percentage of apoptotic cells
induction of apoptosis (apoptotic cells) (HD-MB03 cells): about 25%
apoptotic cells in combination with TMZ [3]: significant increase in the percentage of apoptotic cells
induction of apoptosis [3]: ineffective

NS(=O)(=O)c1ccc(Nc2nc3nccc(-c4cccc(Cl)c4)n3n2)cc1 [Compound 1l, 4-((7-(3-Chlorophenyl)-[1,2,4]triazolo[1,5-a]pyrimidin-2-yl)amino)benzenesulfonamide]
Ki (hCA I): 6.58 µM
Ki (hCA II): 0.124 µM
Ki (hCA IV): 5.98 µM
Ki (hCA IX): 0.0304 µM
Selectivity index I/IX (hCA IX): 216
Selectivity index II/IX (hCA IX): 4.06
Selectivity index IV/IX (hCA IX): 197
Ki (hCA XII): 0.0464 µM
Selectivity index I/XII (hCA XII): 142
Selectivity index II/XII (hCA XII): 2.7
Selectivity index IV/XII (hCA XII): 129

[NH2][Pt]([NH2])([Cl])[Cl] [CDDP, cisplatin, reference compound]
viability reduction by CDDP alone ([4]; CDDP concentration used for combination (cis-Pt 1.8 µM)): around 50%

NS(=O)(=O)c1ccc(Nc2nc3nccc(-c4ccccc4F)n3n2)cc1 [Compound 1h, 4-((7-(2-Fluorophenyl)-[1,2,4]triazolo[1,5-a]pyrimidin-2-yl)amino)benzenesulfonamide]
Ki (hCA I): 0.682 µM
Ki (hCA II): 0.0359 µM
Ki (hCA IV): 0.92 µM
Ki (hCA IX): 0.0195 µM
Selectivity index I/IX (hCA IX): 35.0
Selectivity index II/IX (hCA IX): 1.8
Selectivity index IV/IX (hCA IX): 47.2
Ki (hCA XII): 0.0258 µM
Selectivity index I/XII (hCA XII): 26.4
Selectivity index II/XII (hCA XII): 1.4
Selectivity index IV/XII (hCA XII): 35.7

NS(=O)(=O)c1ccc(Nc2nc3nccc(-c4ccccc4Cl)n3n2)cc1 [Compound 1m, 4-((7-(2-Chlorophenyl)-[1,2,4]triazolo[1,5-a]pyrimidin-2-yl)amino)benzenesulfonamide]
Ki (hCA I): 9.15 µM
Ki (hCA II): 0.155 µM
Ki (hCA IV): 6.48 µM
Ki (hCA IX): 0.0148 µM
Selectivity index I/IX (hCA IX): 618
Selectivity index II/IX (hCA IX): 10 and 10.5
Selectivity index IV/IX (hCA IX): 438
Ki (hCA XII): 0.0169 µM
Selectivity index I/XII (hCA XII): 541
Selectivity index II/XII (hCA XII): 9.2
Selectivity index IV/XII (hCA XII): 384
GI50 at 72 h [2]: > 10 µM
effect of combination on efficacy of CDDP in reducing cell viability [4]: significantly improved the efficacy of CDDP
effect of combination on the effect of TMZ [5]: did not significantly improve the effect of TMZ
effect of combination on the effect of TMZ [1]: did not significantly improve the effect of TMZ

NS(=O)(=O)c1ccc(Nc2nc3nccc(-c4cccc(Br)c4)n3n2)cc1 [Compound 1o, 4-((7-(3-Bromophenyl)-[1,2,4]triazolo[1,5-a]pyrimidin-2-yl)amino)benzenesulfonamide]
Ki (hCA I): 9.2 µM
Ki (hCA II): 0.133 µM
Ki (hCA IV): 4.33 µM
Ki (hCA IX): 0.0381 µM
Selectivity index I/IX (hCA IX): 241
Selectivity index II/IX (hCA IX): 3.5
Selectivity index IV/IX (hCA IX): 114
Ki (hCA XII): 0.0786 µM
Selectivity index I/XII (hCA XII): 117
Selectivity index II/XII (hCA XII): 1.7
Selectivity index IV/XII (hCA XII): 55.1

NS(=O)(=O)c1ccc(Nc2nc3nccc(-c4ccc(Br)cc4)n3n2)cc1 [Compound 1n, 4-((7-(4-Bromophenyl)-[1,2,4]triazolo[1,5-a]pyrimidin-2-yl)amino)benzenesulfonamide]
Ki (hCA I): 3.37 µM
Ki (hCA II): 0.2 µM
Ki (hCA IV): 5.21 µM
Ki (hCA IX): 0.0527 µM
Selectivity index I/IX (hCA IX): 63.8
Selectivity index II/IX (hCA IX): 3.8
Selectivity index IV/IX (hCA IX): 98.9
Ki (hCA XII): 0.0582 µM
Selectivity index I/XII (hCA XII): 57.8
Selectivity index II/XII (hCA XII): 3.4
Selectivity index IV/XII (hCA XII): 89.6

Reference: publication PMC10586084 (Journal of Enzyme Inhibition and Medicinal Chemistry, 2023)
